Measured values gathered from unrelated publications.
Each line is one published result; the experiments were not run side by side.
Observed: enzyme activity
Action: inhibitor
BRAF: Serine/threonine-protein kinase B-raf (BRAF, Homo sapiens, UniProt P15056)
BRAF V600E: Serine/threonine-protein kinase B-raf (BRAF, Homo sapiens, UniProt P15056, V600E)

Compound	target	assay	setting	inhibition
O=C(CSc1nc2nccnc2c(=O)n1CCc1ccccc1)Nc1nccs1	BRAF	–	10 µM	9%
CN1CC(Oc2cnc(C#N)cc2-c2ccn3nc(NC(=O)C4CC4)cc3c2)C1	BRAF	–	1 µM	2%
Cc1ccc(N=Nc2sc(NN=C(CS(=O)(=O)c3ccccc3)c3ccc(C)cc3)nc2C)cc1	BRAF V600E	ATP luminescence	10 nM	29%
CS(=O)(=O)Nc1cccc(-c2csc(NC(=O)CSc3nc4nccnc4c(=O)n3CCc3ccccc3)n2)c1	BRAF V600E	–	10 µM	2%
COc1cc2ncnc(Nc3ccc(Oc4ccccc4)c(C)c3C)c2cc1OC	BRAF	–	1 µM	11%
COc1ccc(-c2csc(NN=C(CS(=O)(=O)c3ccccc3)c3ccc(F)cc3)n2)cc1	BRAF V600E	ATP luminescence	10 nM	25%
C=CC(=O)Nc1cc(Nc2nccc(Nc3cc(Cl)c(F)cc3C(C)(C)O)n2)c(OC)cc1N1CC[C@@H](N(C)C)C1	BRAF	–	1 µM	4%
Cc1ccc(C(CS(=O)(=O)c2ccccc2)=NNC(N)=S)cc1	BRAF V600E	ATP luminescence	10 nM	31%
CN(C)C1CCN(CC#Cc2nn(C3CCCC3)c3nc(NCc4ccccc4)ncc23)C1 (stereo not drawn)	BRAF	FRET	1 µM	1%
COc1cc2nccc(Oc3ccc(NC(=O)c4c5n(n(-c6ccc(F)cc6)c4=O)CCCC5)cc3)c2cc1OC	BRAF	–	0.1 µM	18%
Cn1cncc1C1=CN(c2ncnc3[nH]cnc23)CCS1	BRAF	radiometric	50 nM	12.9%
COc1cc(-c2cc(-c3ccc(N4CCNCC4)cc3)cnc2N)cc(OC)c1OC	BRAF V600E	–	1 µM	18%
